For eight compounds, Highest nontoxic dose, ED50 and LD50 results are on record in ChEMBL document CHEMBL1124517, “Nucleosides of azathioprine and thiamiprine as antiarthritics” (J Med Chem, 1989).

The species entered for data set [1] is Rattus norvegicus. Description: Compound was tested for dose at which there was no significant weight loss in rat at day 16. The data set is classed as functional. Summed up:
(§1)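 Female Lewis rats (starting weight 190 ± 10 g) with adjuvant-induced arthritis. Compound was milled into rodent chow and given in the diet (mg/kg/day) from the day of adjuvant injection for 14 days. Weight change and deaths were scored on day 16. The highest nontoxic dose was the highest dose without significant weight loss. LD50 was the dietary dose killing 50% by day 16. Some values are approximate, from two dose levels.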

The species entered for data set [2] is Rattus norvegicus. Description: Antiarthritic activity in rat determined by adjuvant arthritis assay in rat. In kind it is functional. Summed up: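 Female Lewis rats, starting weight 190 ± 10 g, adjuvant-induced arthritis. Compound milled into rodent diet, dosed as mg/kg/day in diet from the day of adjuvant injection for 14 days. Arthritic score and weight change assessed on day 16. ED50 is the dose giving a 50% reduction in arthritic score relative to untreated animals.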

Data set [3] is filed under the species Rattus norvegicus. The data set is described as follows: Compound was tested for lethal dose at day 16 against rat. In kind it is ADME, organism-based. Particulars: in vivo. Summed up: as §1

By ED50 is commonly meant the midpoint of the dose-response relation. The term LD50 denotes the dose at which mortality reaches 50%. Low values mean greater toxicity, high ones lower toxicity. Turning to `Cn1cnc([N+](=O)[O-])c1Sc1nc(N)nc2c1ncn2[C@H]1C[C@H](O)[C@@H](CO)O1`, in the data set filed under Rattus norvegicus [1], the Highest nontoxic dose is 50 mg kg-1 (day in diet)-1. For the same compound, the 50% effective dose (ED50) in the data set filed under Rattus norvegicus [2] is given as 38 mg kg-1 (day in diet)-1. Moreover, in the data set listed under Rattus norvegicus [3], the LD50 is reported as 100 mg kg-1 (day in diet)-1.

Turning to `Cn1cnc([N+](=O)[O-])c1Sc1ncnc2c1ncn2[C@@H]1O[C@H](CO)[C@@H](O)[C@H]1O`, the Highest nontoxic dose in the data set listed under Rattus norvegicus [1] is reported as 180 mg kg-1 (day in diet)-1. Moreover, the 50% effective dose (ED50) in the data set filed under Rattus norvegicus [2] is 68 mg kg-1 (day in diet)-1. Besides, the 50% lethal dose (LD50) in the data set filed under Rattus norvegicus [3] is 200 mg kg-1 (day in diet)-1.

Regarding `Cn1cnc([N+](=O)[O-])c1Sc1ncnc2c1ncn2[C@H]1C[C@H](O)[C@@H](CO)O1`, in the data set filed under Rattus norvegicus [1], the Highest nontoxic dose is 100 mg kg-1 (day in diet)-1. Further, in the data set listed under Rattus norvegicus [2], the 50% effective dose (ED50) is given as 64 mg kg-1 (day in diet)-1. Further, the median lethal dose (LD50) in the data set filed under Rattus norvegicus [3] was > 270 mg kg-1 (day in diet)-1.

Consider `Cn1cnc([N+](=O)[O-])c1Sc1nc(N)nc2c1ncn2[C@@H]1O[C@H](CO)[C@@H](O)[C@H]1O`, for which the Highest nontoxic dose in the data set filed under Rattus norvegicus [1] is listed as 50 mg kg-1 (day in diet)-1. Besides, in the data set listed under Rattus norvegicus [2], the ED50 is reported as 36 mg kg-1 (day in diet)-1. The LD50 in the data set filed under Rattus norvegicus [3] is on record as 50 mg kg-1 (day in diet)-1.

Turning to `Cn1cnc([N+](=O)[O-])c1Sc1ncnc2nc[nH]c12` [AZATHIOPRINE], the Highest nontoxic dose in the data set listed under Rattus norvegicus [1] was 48 mg kg-1 (day in diet)-1. The ED50 in the data set filed under Rattus norvegicus [2] is on record as 21 mg kg-1 (day in diet)-1. Further, the LD50 in the data set filed under Rattus norvegicus [3] is 150 mg kg-1 (day in diet)-1.

Take `Sc1ncnc2nc[nH]c12` [MERCAPTOPURINE ANHYDROUS]: the Highest nontoxic dose in the data set filed under Rattus norvegicus [1] is 20 mg kg-1 (day in diet)-1. In the data set listed under Rattus norvegicus [2], the ED50 is on record as 20 mg kg-1 (day in diet)-1. Besides, in the data set filed under Rattus norvegicus [3], the LD50 is reported as 25 mg kg-1 (day in diet)-1.

Turning to `Cn1cnc([N+](=O)[O-])c1Sc1nc(N)nc2[nH]cnc12` [THIAMIPRINE], the Highest nontoxic dose in the data set filed under Rattus norvegicus [1] was 30 mg kg-1 (day in diet)-1. Also, the ED50 in the data set filed under Rattus norvegicus [2] is reported as 19 mg kg-1 (day in diet)-1. Further, the LD50 in the data set listed under Rattus norvegicus [3] is on record as 60 mg kg-1 (day in diet)-1.

With `Nc1nc2nc[nH]c2c(=S)[nH]1` [THIOGUANINE], in the data set listed under Rattus norvegicus [1], the Highest nontoxic dose was 10 mg kg-1 (day in diet)-1. For the same compound, in the data set filed under Rattus norvegicus [2], the ED50 is given as 10 mg kg-1 (day in diet)-1. The LD50 in the data set filed under Rattus norvegicus [3] was 20 mg kg-1 (day in diet)-1.
